Test results reported in ChEMBL document CHEMBL1135487, “Structure-activity relationship for enhancement of paracellular permeability across Caco-2 cell monolayers by 3-alkylamido-2-alkoxypropylphosphocholines” (J Med Chem, 2002).

Key:
[1] = test system: Caco-2; test: Increase in the mannitol flux by 10-fold (EC10x) of the control value; format: functional, Homo sapiens
Procedure, shortened: (§1)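 Caco-2 monolayers on filters, TEER 600–800 Ω·cm². Enhancer at 0.01–5.0 mM in HBSS applied apically for 20 min, then washed out. Apical side then given 0.1 mM [3H]mannitol, 37 °C, sink conditions. Basolateral samples taken at 20, 40, 60 and 90 min and counted by liquid scintillation. EC10x = concentration raising mannitol permeability 10-fold over control; triplicate.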

[2] = test system: Caco-2; test: Decrease in the trans-epithelial electrical resistance(TEER) in Caco-2 cell monolayers; format: functional, cell-based; conditions: Homo sapiens
Procedure, shortened: (§2)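 Caco-2 cells (passage 45–55) grown on 1.0 cm² polycarbonate filters for 20–22 days and equilibrated 1 h in HBSS (25 mM HEPES, 25 mM glucose, pH 7.4) at 37 °C; monolayers with TEER 600–800 Ω·cm² used. Compound applied apically in HBSS at various concentrations for 20 min at room temperature. TEER read by voltohmmeter, blank filter subtracted. EC50 = concentration cutting TEER 50% versus untreated; triplicate, mean ± SD.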

[3] = Concentration to decrease mitochondrial dehydrogenase vs concentration to decrease TEER (IC50/EC50); format: functional
Procedure, shortened: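 Ratio of two values measured on Caco-2 cells (passage 45–55). IC50: cells grown 96 h, exposed 20 min to phospholipid in HBSS, MTT added for 120 min more, SDS/HCl-isobutanol stop, absorbance 590 nm. EC50: 20–22-day monolayers (TEER 600–800 Ω·cm²), 20 min apical exposure in HBSS at room temperature, 50% TEER fall vs untreated. Triplicates.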

[4] = test system: Caco-2; test: Critical Micelle Concentration (CMC) determined by fluorescence assay using DPH as a probe; format: functional, Homo sapiens
Procedure, shortened: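 Aqueous phosphocholine solutions over a concentration range received DPH (1 µL of 10 mM stock in THF per 2 mL). They were held 30 min in the dark at room temperature, then fluorescence was read (ex 365, em 460 nm). CMC was taken as the intersection of linear fits below and above the intensity inflection; mean of triplicates.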

[5] = test system: Caco-2; test: Concentration to increase the mannitol flux by 10-fold (EC10x) of the control value; format: functional, Homo sapiens; procedure, shortened: as §1
[6] = test system: Caco-2; test: Concentration to decrease the transepithelial electrical resistance (TEER) in Caco-2 cell monolayers; format: functional, cell-based; conditions: Homo sapiens; procedure, shortened: as §2

SMILES | EC50 [2] | Potency index [3] | EC50 [6] | EC10x [1] | CMC [4] | EC10x [5]
CCCCCCCCCCCCCCCCOC(CNC(C)=O)COP(=O)([O-])OCC[N+](C)(C)C (centres undefined) | 70 µM | 1.43 |  | 350 µM |  | 
CCCCCCCCCCCCOC(CNC(=O)CCCCCCCCC)COP(=O)([O-])OCC[N+](C)(C)C (centres undefined) | 1040 µM | 1.92 |  | >3000 µM |  | 
CCCCCCCCCC(=O)NCC(COP(=O)([O-])OCC[N+](C)(C)C)OCCCCCC (centres undefined) | 420 µM | 2.38 |  | 730 µM |  | 
CCCCCCCCCCCCCC(=O)NCC(COP(=O)([O-])OCC[N+](C)(C)C)OCC (centres undefined) | 80 µM | 2 |  | 890 µM | 148 µM | 
CCCCCCCCCCCCCCCC(=O)NCC(COP(=O)([O-])OCC[N+](C)(C)C)OCCCC (centres undefined) | 90 µM | 1.11 |  | 480 µM |  | 
CCCCCCCCCCCCOC(CNC(C)=O)COP(=O)([O-])OCC[N+](C)(C)C (centres undefined) | 780 µM | 1.72 |  | 4270 µM |  | 
CCCCCCCC(=O)NCC(COP(=O)([O-])OCC[N+](C)(C)C)OCCCCCC (centres undefined) | > 5000 µM |  |  | >5000 µM |  | 
CCCCCCCCCCCCCCCCCCOC(CNC(C)=O)COP(=O)([O-])OCC[N+](C)(C)C (centres undefined) | 90 µM | 1.11 |  | 340 µM |  | 
CCCCCCCCCCCCCCCC(=O)NCC(COP(=O)([O-])OCC[N+](C)(C)C)OCCCCCC (centres undefined) | 520 µM | 0.6 |  | 1610 µM |  | 
CCCCCCCC(=O)NCC(COP(=O)([O-])OCC[N+](C)(C)C)OCCCC (centres undefined) | > 5000 µM |  |  | >5000 µM |  | 
CCCCCCCCCCCC(=O)NCC(COP(=O)([O-])OCC[N+](C)(C)C)OCCCCCC (centres undefined) | 190 µM | 0.84 |  | 1010 µM |  | 
CCCCCCCCCC(=O)NCC(COP(=O)([O-])OCC[N+](C)(C)C)OCCCC (centres undefined) | 3190 µM | 1.24 |  | >5000 µM | 1170 µM | 
CCCCCCCCCC(=O)NCC(COP(=O)([O-])OCC[N+](C)(C)C)OCCCCCCCC (centres undefined) |  | 1.27 | 300 µM |  | 55.3 µM | 1210 µM
CCCCOC(CNC(=O)CCC)COP(=O)([O-])OCC[N+](C)(C)C (centres undefined) | > 5000 µM |  |  | >5000 µM |  | 

Now from value to compound, other results behind:

EC50 [2] | Potency index [3] | EC50 [6] | SMILES | EC10x [1] | CMC [4] | EC10x [5]
> 2000 µM |  |  | CCCCCCCCCCCCCCCC(=O)NCC(COP(=O)([O-])OCC[N+](C)(C)C)OCCCCCCCCCC (centres undefined) | >2000 µM |  | 
> 2000 µM |  |  | CCCCCCCCCCCCCCCCOC(CNC(=O)CCCCCCCCC)COP(=O)([O-])OCC[N+](C)(C)C (centres undefined) | >2000 µM |  | 
> 1000 µM |  |  | CCCCCCCCCCCCCCCC(=O)NCC(COP(=O)([O-])OCC[N+](C)(C)C)OCCCCCCCCCCCC (centres undefined) | >1000 µM |  | 
> 5000 µM |  |  | CCCCCCCCCCCCCCCCCC(=O)NCC(COP(=O)([O-])OCC[N+](C)(C)C)OCCCCCCCC (centres undefined) | >5000 µM |  | 
> 2000 µM |  |  | CCCCCCCCCCCCCCOC(CNC(=O)CCCCCCCCC)COP(=O)([O-])OCC[N+](C)(C)C (centres undefined) | >2000 µM |  | 
> 5000 µM |  |  | CCCCCCCCCCCCCCCC(=O)NCC(COP(=O)([O-])OCC[N+](C)(C)C)OCCCCCCCC (centres undefined) | >5000 µM |  | 
300 µM | 0.93 |  | CCCCCCCCCCCCCCCCOC(CNC(=O)CCCCC)COP(=O)([O-])OCC[N+](C)(C)C (centres undefined) | 1350 µM |  | 
> 500 µM |  |  | CCCCCCCCCCCCCCCCOC(CNC(=O)CCCCCCCCCCC)COP(=O)([O-])OCC[N+](C)(C)C (centres undefined) | >500 µM |  | 
